{"source": "paper PMC3032767", "about": "(Journal of cellular physiology, 2008)", "key": {"[1]": {"test_system": "VEGF-induced phosphorylation of extracellular signal-regulated kinase (ERK)", "experiment": "Western blot of VEGF-induced signaling in microvascular EC", "assay_type": "cell-based, human", "details": "1 µM for 1 hr, then rhVEGF 50 ng/ml 10 min", "outline": "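Endothelial cells were held overnight in serum- and growth factor-free medium before test compound exposure. After 10 min rhVEGF, cells were lysed and blotted for phosphorylated Erk1/2, with total STAT3 as loading control. Comparison groups were no-VEGF and VEGF-only cultures.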"}, "Fyn": {"target": "Fyn (Homo sapiens, UniProt P06241)", "experiment": "Kinase inhibition assay", "assay_type": "biochemical", "outline": "(§1)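 Kinase activity was measured by commercial services. IC50 is the mean of 3 independent experiments.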"}, "[2]": {"test_system": "laser-induced choroidal neovascularization (CNV)", "experiment": "Mouse model of laser-induced CNV", "assay_type": "in vivo, C57BL/6 mice", "details": "14 days"}, "[3]": {"experiment": "Body weight and tolerability in the mouse CNV study", "assay_type": "in vivo", "details": "14 days"}, "Lck": {"target": "Lck (Homo sapiens, UniProt P06239)", "experiment": "Kinase inhibition assay", "assay_type": "biochemical"}, "Src": {"target": "Src (Homo sapiens, UniProt P12931)", "experiment": "Kinase inhibition assay", "assay_type": "biochemical"}, "VEGFR1": {"target": "VEGFR1 (Homo sapiens, UniProt P17948)", "sequence (P17948 27-1338, species assumed)": "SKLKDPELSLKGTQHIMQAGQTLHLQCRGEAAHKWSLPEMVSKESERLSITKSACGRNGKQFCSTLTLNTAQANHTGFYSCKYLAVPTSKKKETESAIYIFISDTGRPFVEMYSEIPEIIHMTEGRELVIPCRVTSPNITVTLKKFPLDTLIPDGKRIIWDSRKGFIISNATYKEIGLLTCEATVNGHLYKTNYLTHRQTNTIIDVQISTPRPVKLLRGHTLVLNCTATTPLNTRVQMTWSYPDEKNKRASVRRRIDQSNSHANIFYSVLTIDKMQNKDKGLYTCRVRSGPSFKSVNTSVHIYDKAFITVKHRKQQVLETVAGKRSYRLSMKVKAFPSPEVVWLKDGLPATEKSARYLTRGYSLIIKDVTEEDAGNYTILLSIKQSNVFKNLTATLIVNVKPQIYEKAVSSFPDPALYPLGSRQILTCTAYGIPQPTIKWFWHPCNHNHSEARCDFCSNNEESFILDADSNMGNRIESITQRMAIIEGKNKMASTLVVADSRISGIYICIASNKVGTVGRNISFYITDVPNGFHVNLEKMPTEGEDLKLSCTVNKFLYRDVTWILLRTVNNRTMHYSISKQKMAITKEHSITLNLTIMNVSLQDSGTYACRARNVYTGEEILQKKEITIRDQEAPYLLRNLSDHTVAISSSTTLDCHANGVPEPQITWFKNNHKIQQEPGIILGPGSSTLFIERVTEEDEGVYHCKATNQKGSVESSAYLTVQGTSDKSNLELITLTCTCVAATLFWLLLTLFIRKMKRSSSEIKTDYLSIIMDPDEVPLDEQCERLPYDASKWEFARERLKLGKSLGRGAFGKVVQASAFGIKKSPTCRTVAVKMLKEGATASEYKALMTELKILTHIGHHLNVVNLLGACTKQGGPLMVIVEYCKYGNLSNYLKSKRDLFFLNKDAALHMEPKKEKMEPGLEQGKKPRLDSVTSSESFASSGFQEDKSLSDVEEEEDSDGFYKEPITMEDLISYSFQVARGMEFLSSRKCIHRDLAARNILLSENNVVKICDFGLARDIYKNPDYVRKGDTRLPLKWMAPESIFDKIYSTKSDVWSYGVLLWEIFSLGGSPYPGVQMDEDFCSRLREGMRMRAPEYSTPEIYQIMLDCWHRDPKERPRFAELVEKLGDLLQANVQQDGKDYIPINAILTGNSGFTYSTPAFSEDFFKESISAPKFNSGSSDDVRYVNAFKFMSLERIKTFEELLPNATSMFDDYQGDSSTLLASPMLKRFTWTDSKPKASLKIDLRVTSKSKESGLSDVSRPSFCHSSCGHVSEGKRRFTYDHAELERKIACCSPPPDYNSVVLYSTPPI", "experiment": "Kinase inhibition assay", "assay_type": "biochemical", "outline": "as §1"}, "[4]": {"test_system": "human retinal microvascular EC", "experiment": "Endothelial cell proliferation assay", "assay_type": "cell-based", "details": "48 hr; 10% FBS, 50 ng/mL rhVEGF; mean ± SEM, N= 3", "outline": "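Human retinal microvascular EC were grown 48 hr with test compound (2 nM–5 µM) or DMSO vehicle in medium containing 10% FBS, 50 µg/mL heparin and 50 ng/mL rhVEGF. Cell number was read by XTT assay.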"}, "[5]": {"experiment": "Pharmacokinetics after topical dosing in mice", "assay_type": "in vivo, C57BL/6 mice", "details": "for Plasma concentration (below level of detection): mouse, topical 1% TG100801, all time points, analyte = labelled compound"}, "PDGFRβ": {"target": "PDGFRβ (Homo sapiens, UniProt P09619)", "sequence (P09619 33-1106, species assumed)": "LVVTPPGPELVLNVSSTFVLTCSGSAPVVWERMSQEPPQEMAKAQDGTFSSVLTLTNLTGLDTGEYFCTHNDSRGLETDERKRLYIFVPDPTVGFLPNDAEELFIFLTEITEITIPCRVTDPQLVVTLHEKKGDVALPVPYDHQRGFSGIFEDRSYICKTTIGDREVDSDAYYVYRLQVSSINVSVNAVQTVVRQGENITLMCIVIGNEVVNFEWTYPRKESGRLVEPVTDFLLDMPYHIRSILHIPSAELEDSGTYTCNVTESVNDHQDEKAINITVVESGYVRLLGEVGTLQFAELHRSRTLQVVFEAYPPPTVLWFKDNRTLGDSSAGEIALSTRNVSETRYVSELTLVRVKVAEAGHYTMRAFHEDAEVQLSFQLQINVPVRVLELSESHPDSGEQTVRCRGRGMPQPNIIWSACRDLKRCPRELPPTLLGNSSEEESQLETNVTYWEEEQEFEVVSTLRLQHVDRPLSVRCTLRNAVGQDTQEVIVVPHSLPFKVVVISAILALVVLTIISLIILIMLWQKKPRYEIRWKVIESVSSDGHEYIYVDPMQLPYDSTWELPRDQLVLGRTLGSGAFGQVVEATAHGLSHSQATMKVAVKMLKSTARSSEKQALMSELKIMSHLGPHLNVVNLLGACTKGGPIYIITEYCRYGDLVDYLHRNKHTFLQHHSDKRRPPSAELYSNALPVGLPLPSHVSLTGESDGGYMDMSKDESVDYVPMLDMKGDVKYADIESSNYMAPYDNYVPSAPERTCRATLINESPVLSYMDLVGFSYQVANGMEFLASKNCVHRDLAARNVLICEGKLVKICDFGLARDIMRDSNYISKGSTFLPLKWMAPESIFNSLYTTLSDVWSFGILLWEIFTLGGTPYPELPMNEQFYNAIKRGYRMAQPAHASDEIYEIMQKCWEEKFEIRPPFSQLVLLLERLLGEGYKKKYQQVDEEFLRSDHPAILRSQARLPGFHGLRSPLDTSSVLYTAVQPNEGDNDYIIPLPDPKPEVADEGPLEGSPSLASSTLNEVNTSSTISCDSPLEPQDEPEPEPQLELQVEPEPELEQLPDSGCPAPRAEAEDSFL", "experiment": "Kinase inhibition assay", "assay_type": "biochemical", "outline": "as §1"}, "Lyn": {"target": "Lyn (Homo sapiens, UniProt P07948)", "sequence (P07948 whole entry, species assumed)": "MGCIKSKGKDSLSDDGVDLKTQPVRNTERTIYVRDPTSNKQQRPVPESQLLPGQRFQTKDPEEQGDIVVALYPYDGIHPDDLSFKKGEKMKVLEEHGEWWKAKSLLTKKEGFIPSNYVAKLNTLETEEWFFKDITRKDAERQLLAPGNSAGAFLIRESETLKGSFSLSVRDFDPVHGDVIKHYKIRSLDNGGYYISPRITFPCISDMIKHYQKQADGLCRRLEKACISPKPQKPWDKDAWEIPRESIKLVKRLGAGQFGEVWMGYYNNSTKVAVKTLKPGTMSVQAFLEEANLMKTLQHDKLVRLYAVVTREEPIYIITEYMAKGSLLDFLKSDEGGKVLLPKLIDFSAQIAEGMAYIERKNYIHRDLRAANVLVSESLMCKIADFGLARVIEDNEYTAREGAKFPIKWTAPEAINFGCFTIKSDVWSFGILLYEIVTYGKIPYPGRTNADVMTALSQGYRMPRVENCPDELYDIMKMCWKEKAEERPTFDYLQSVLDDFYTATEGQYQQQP", "experiment": "Kinase inhibition assay", "assay_type": "biochemical", "outline": "as §1"}, "FGFR1": {"target": "FGFR1 (Homo sapiens, UniProt P11362)", "sequence (P11362 22-822, species assumed)": "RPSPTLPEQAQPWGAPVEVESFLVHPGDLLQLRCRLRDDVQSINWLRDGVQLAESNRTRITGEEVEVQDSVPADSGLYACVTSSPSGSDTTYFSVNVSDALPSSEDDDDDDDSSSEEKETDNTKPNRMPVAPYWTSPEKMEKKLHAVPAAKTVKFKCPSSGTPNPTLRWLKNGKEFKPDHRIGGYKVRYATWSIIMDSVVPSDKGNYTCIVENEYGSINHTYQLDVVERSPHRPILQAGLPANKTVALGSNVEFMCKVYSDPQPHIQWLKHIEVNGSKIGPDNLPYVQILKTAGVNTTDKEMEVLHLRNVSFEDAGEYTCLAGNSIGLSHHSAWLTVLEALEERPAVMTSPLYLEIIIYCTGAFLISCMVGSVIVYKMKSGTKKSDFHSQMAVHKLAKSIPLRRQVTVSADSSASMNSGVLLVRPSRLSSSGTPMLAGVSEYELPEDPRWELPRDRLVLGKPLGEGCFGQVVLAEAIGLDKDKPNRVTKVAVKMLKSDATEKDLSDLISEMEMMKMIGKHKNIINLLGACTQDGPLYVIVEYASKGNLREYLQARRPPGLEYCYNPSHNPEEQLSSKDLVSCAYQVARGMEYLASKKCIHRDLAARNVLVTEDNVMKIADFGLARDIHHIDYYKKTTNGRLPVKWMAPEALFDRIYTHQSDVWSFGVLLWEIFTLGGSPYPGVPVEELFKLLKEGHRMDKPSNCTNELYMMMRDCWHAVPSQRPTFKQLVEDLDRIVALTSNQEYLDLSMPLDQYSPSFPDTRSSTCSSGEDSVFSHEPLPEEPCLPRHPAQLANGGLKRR", "experiment": "Kinase inhibition assay", "assay_type": "biochemical", "outline": "as §1"}, "Hck": {"target": "Hck (Homo sapiens, UniProt P08631)", "experiment": "Kinase inhibition assay", "assay_type": "biochemical", "outline": "as §1"}, "FGFR2": {"target": "FGFR2 (Homo sapiens, UniProt P21802)", "experiment": "Kinase inhibition assay", "assay_type": "biochemical", "outline": "as §1"}, "Yes": {"target": "Yes (Homo sapiens, UniProt P07947)", "sequence (P07947 whole entry, species assumed)": "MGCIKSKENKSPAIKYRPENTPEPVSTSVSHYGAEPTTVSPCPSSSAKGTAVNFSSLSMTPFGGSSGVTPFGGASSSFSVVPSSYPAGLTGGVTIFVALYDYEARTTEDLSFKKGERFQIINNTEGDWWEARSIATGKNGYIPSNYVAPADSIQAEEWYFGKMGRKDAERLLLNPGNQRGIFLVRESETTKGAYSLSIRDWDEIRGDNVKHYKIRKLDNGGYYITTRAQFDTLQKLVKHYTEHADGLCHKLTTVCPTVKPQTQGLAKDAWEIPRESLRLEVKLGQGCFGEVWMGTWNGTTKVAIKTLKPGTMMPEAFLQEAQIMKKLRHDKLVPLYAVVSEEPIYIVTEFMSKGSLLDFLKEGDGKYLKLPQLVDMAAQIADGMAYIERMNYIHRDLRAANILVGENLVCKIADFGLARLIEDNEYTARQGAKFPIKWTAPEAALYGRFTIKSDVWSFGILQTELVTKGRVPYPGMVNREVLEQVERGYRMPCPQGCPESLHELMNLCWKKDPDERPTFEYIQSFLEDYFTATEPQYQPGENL", "experiment": "Kinase inhibition assay", "assay_type": "biochemical", "outline": "as §1"}, "VEGFR2": {"target": "VEGFR2 (Homo sapiens, UniProt P35968)", "experiment": "Kinase inhibition assay", "assay_type": "biochemical", "outline": "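Kinase inhibition was run by commercial services, with the test compound supplied as a DMSO stock. IC50 is the mean from 3 independent experiments.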"}, "[6]": {"experiment": "Oral and intravenous administration, systemic exposure", "assay_type": "in vivo", "details": "data not shown; for Oral bioavailability: oral administration"}, "Fgr": {"target": "Fgr (Homo sapiens, UniProt P09769)", "sequence (P09769 whole entry, species assumed)": "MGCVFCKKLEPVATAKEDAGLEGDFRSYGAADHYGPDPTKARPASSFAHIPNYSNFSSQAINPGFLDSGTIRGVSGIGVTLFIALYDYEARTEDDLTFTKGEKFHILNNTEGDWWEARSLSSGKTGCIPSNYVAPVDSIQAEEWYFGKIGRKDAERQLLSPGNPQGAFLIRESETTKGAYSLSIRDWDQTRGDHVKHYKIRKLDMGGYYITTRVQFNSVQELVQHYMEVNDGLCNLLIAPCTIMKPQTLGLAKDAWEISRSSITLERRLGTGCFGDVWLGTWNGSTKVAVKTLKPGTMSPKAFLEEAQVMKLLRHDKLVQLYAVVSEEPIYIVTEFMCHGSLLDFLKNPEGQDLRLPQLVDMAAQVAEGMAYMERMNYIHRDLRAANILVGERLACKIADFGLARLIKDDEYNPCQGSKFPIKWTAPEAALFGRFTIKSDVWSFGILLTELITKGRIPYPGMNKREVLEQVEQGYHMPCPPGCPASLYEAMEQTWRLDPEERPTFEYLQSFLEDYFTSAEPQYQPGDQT", "experiment": "Kinase inhibition assay", "assay_type": "biochemical", "outline": "as §1"}, "[7]": {"experiment": "Ocular tissue levels after i.p. dosing in mice", "assay_type": "in vivo, C57BL/6 mice", "details": "C57BL/6, mouse, ip, 5 mg/kg", "outline": "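C57BL/6 mice (15–20 g) got 5 mg/kg test compound i.p. twice daily for 4 days, then a single dose on Day 5. Eyes were taken 5 hr later, dissected into retina and sclera/choroid eye cups, and pooled (N=2–4). Tissue was homogenized in RIPA, extracted with acetonitrile containing internal standards and quantified by LC/MS/MS against standards made in naive tissue.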"}, "[8]": {"test_system": "retinal edema after retinal vein thrombosis", "experiment": "Rat model of retinal vein occlusion, retinal thickness by OCT", "assay_type": "in vivo, Long Evans rats", "details": "topical 1% TG100801", "outline": "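The same Rose Bengal/laser vein-occlusion protocol and 5-dose topical schedule were used, with 1% test prodrug or vehicle; naive eyes served as comparators. Under ketamine/xylazine, vertical OCT scans covered 5 mm from the optic disc edge. Thickness was calculated at 6 evenly spaced points, and retinal area was derived. Assessment was blinded, n=17–21.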"}, "kinase": {"test_system": "kinase", "experiment": "Anti-kinase activity of the prodrug", "assay_type": "biochemical", "details": "data not shown"}, "[9]": {"experiment": "Ocular safety assessment in rabbits", "assay_type": "in vivo, Dutch Belted rabbits", "details": "rabbit, 1% topical four times per day for 28 days", "outline": "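Dutch Belted rabbits (1.7–2.2 kg) had baseline gross and slit lamp exams. Each eye then received 40 µL of 1% test prodrug or vehicle topically four times daily for 28 days. Gross exams were done daily and slit lamp exams weekly. On Day 29, final exams and ERGs were done, then eyes were taken for histopathology.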"}, "[10]": {"experiment": "Ocular distribution of 14C-TG100801", "assay_type": "in vivo, Dutch-Belted rabbit", "details": "rabbit, 30 min after single 40 µL topical 1% TG100801 containing 14C-TG100801, left eye; liquid scintillation counter", "outline": "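A single male Dutch-Belted rabbit (2.1 kg) received 25 µCi of 14C label in the dose. The label sits on a position kept after prodrug conversion, so counts cover prodrug plus active drug. About 30 mL blood was taken 30 min post-instillation. Blood and plasma were counted directly by liquid scintillation.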"}, "[11]": {"test_system": "retinal edema after retinal vein thrombosis", "assay_type": "in vivo, Long Evans rats", "outline": "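Long Evans rats (250–275 g) got i.v. Rose Bengal (20 mg/kg), then laser thrombosis of one vein in the right eye. Both eyes received 10 µL test prodrug (0.3–1%) or vehicle, 5 doses over 3 days. Edema Index = (right AUC − left AUC)/left AUC. Scoring was blinded, n=9–11.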"}, "[12]": {"test_system": "retinal and choroidal neovascularization", "details": "topical administration to the eye; ref Takahashi et al., 2003; cited from earlier work"}, "[13]": {"test_system": "subfoveal choroidal neovascularization (CNV) due to AMD", "details": "intraocular injections every 6 weeks; ref Gragoudas et al., 2004; cited from earlier work"}}, "note": "Where two headings read alike, the source gives them in different places.", "data": [{"compound": "Cc1cc(-c2cc(O)ccc2Cl)cc2nnc(Nc3ccc(OCCN4CCCC4)cc3)nc12", "note": "[TG100572, 4-chloro-3-(5-methyl-3-{[4-(2-pyrrolidin-1-ylethoxy)phenyl]amino}-1,2,4-benzotriazin-7-yl)phenol]", "values": [{"measurement": "VEGF-induced phosphorylation of ERK", "setting": "[1]", "result": "blocked VEGF-induced phosphorylation of extracellular signal-regulated kinase (ERK)"}, {"measurement": "IC50", "setting": "Fyn", "result": 0.5, "unit": "nM"}, {"measurement": "Reduction of CNV area compared to vehicle", "setting": "[2]; TG100572 5 mg/kg i.p. daily, P< 0.001", "result": 40, "unit": "%"}, {"measurement": "Body weight loss over the study", "setting": "[3]; TG100572 5 mg/kg i.p. daily, vehicle gained 1%, P= 0.006", "result": 11, "unit": "%"}, {"measurement": "IC50", "setting": "Lck", "result": 0.1, "unit": "nM"}, {"measurement": "IC50", "setting": "Src", "result": 1, "unit": "nM"}, {"measurement": "IC50", "setting": "VEGFR1", "result": 2, "unit": "nM"}, {"measurement": "ED50, inhibition of vascular endothelial cell proliferation", "setting": "[4]", "result": "610 ± 71", "unit": "nM"}, {"measurement": "AUC(0-t)", "setting": "[5]; C57BL/6, mouse, posterior eyecup (sclera/choroid/retina), topical or ocular, 1 %", "result": 6.8, "unit": "µM·h"}, {"measurement": "Tmax", "setting": "[5]; C57BL/6, mouse, sclera/choroid, topical or ocular, 1 %", "result": 1, "unit": "h"}, {"measurement": "Plasma concentration (below level of detection)", "setting": "[5]", "result": "< 2", "unit": "nM"}, {"measurement": "IC50", "setting": "PDGFRβ", "result": 13, "unit": "nM"}, {"measurement": "IC50", "setting": "Lyn", "result": 0.4, "unit": "nM"}, {"measurement": "IC50", "setting": "FGFR1", "result": 2, "unit": "nM"}, {"measurement": "IC50", "setting": "Hck", "result": 6, "unit": "nM"}, {"measurement": "IC50", "setting": "FGFR2", "result": 16, "unit": "nM"}, {"measurement": "IC50", "setting": "Yes", "result": 0.2, "unit": "nM"}, {"measurement": "IC50", "setting": "VEGFR2", "result": 7, "unit": "nM"}, {"measurement": "Clearance after intravenous administration", "setting": "[6]", "result": "rapidly cleared"}, {"measurement": "Oral bioavailability", "setting": "[6]", "result": "oral administration does not result in detectable levels in the circulation"}, {"measurement": "IC50", "setting": "Fgr", "result": 5, "unit": "nM"}, {"measurement": "concentration at 5 h", "setting": "[7]; choroid/sclera", "result": 9000, "unit": "nM"}, {"measurement": "concentration at 5 h", "setting": "[7]; retina", "result": 818, "unit": "nM"}]}, {"compound": "Cc1cc(-c2cc(OC(=O)c3ccccc3)ccc2Cl)cc2nnc(Nc3ccc(OCCN4CCCC4)cc3)nc12", "note": "[TG100801, 4-chloro-3-(5-methyl-3-{[4-(2-pyrrolidin-1-ylethoxy)phenyl]amino}-1,2,4-benzotriazin-7-yl)phenyl benzoate]", "values": [{"measurement": "Average retinal area in the region encompassed by the OCT scans", "setting": "[8]; thrombosed eyes, naive 203 ± 2, vehicle 327 ± 23", "result": "257 ± 13", "unit": "µm^2"}, {"measurement": "Reduction of retinal thickness vs vehicle at points along 5 mm OCT scans", "setting": "[8]; 5 out of 6 points, P< 0.05", "result": "15–26%"}, {"measurement": "Reduction of average retinal area vs vehicle-treated group", "setting": "[8]; P= 0.013", "result": 21, "unit": "%"}, {"measurement": "Anti-kinase activity", "setting": "kinase", "result": "does not display meaningful anti-kinase activity"}, {"measurement": "Reduction of CNV area relative to vehicle", "setting": "[2]; topical 1% TG100801 twice a day, P= 0.036", "result": 58, "unit": "%"}, {"measurement": "Ocular tolerability by slit lamp examination", "setting": "[3]; mouse, topical 0.6% and 1% twice a day", "result": "well tolerated with no signs of irritation, inflammation, or other ocular toxicity"}, {"measurement": "Daily gross exams and weekly slit lamp exams", "setting": "[9]", "result": "did not detect ocular changes beyond baseline responses"}, {"measurement": "Electroretinograms (ERG) pre- and post-study", "setting": "[9]", "result": "no meaningful changes"}, {"measurement": "Ocular histopathology at study end", "setting": "[9]", "result": "normal ocular histology"}, {"measurement": "Ocular tolerability, overall judgement", "setting": "[9]", "result": "well-tolerated"}, {"measurement": "Body weight during the study", "setting": "[9]; data not shown", "result": "did not lose weight"}, {"measurement": "Plasma concentration (below level of detection)", "setting": "[5]", "result": "< 2", "unit": "nM"}, {"measurement": "Radioactivity in plasma samples", "setting": "[10]", "result": "absence of detectable radioactivity"}, {"measurement": "Reduction in edema (Edema Index, fluorescein leakage) vs vehicle", "setting": "[11]; topical 0.3% TG100801, 5 applications over 3 days, P= 0.002", "result": 47, "unit": "%"}, {"measurement": "Reduction in edema (Edema Index, fluorescein leakage) vs vehicle", "setting": "[11]; topical 1% TG100801, 5 applications over 3 days, P = 0.039", "result": 32, "unit": "%"}, {"measurement": "Clearance after intravenous administration", "setting": "[6]", "result": "rapidly cleared"}, {"measurement": "Oral bioavailability", "setting": "[6]", "result": "oral administration does not result in detectable levels in the circulation"}]}, {"compound": "NC(=O)Cc1cccc(C(=O)c2ccccc2)c1N", "note": "[nepafenac]", "values": [{"measurement": "Effect on retinal and choroidal neovascularization", "setting": "[12]", "result": "inhibits retinal and choroidal neovascularization"}]}, {"compound": "pegaptanib", "values": [{"measurement": "Severe vision loss over 1 year", "setting": "[13]", "result": "reduction in severe vision loss"}]}]}
